Experimental data published in publication PMC7056463 (British Journal of Pharmacology, 2020).
Each block holds one compound with its values, some of them ahead of it. Positions of bridges follow the written chain, without caps; N, C: chain ends. Residues, ends and D or L forms follow the SMILES beside them. No end group written: not given here.

Assays:
[1] = molecular target: T1, murine GC‐A (Mus musculus, UniProt P18293); test: cGMP formation in GC‐A‐transfected HEK293 cells; assay type: cell-based; conditions: 1 μM peptide, 5 min; cGMP ELISA; n = 3 in triplicates
T1 sequence (P18293 29-1057): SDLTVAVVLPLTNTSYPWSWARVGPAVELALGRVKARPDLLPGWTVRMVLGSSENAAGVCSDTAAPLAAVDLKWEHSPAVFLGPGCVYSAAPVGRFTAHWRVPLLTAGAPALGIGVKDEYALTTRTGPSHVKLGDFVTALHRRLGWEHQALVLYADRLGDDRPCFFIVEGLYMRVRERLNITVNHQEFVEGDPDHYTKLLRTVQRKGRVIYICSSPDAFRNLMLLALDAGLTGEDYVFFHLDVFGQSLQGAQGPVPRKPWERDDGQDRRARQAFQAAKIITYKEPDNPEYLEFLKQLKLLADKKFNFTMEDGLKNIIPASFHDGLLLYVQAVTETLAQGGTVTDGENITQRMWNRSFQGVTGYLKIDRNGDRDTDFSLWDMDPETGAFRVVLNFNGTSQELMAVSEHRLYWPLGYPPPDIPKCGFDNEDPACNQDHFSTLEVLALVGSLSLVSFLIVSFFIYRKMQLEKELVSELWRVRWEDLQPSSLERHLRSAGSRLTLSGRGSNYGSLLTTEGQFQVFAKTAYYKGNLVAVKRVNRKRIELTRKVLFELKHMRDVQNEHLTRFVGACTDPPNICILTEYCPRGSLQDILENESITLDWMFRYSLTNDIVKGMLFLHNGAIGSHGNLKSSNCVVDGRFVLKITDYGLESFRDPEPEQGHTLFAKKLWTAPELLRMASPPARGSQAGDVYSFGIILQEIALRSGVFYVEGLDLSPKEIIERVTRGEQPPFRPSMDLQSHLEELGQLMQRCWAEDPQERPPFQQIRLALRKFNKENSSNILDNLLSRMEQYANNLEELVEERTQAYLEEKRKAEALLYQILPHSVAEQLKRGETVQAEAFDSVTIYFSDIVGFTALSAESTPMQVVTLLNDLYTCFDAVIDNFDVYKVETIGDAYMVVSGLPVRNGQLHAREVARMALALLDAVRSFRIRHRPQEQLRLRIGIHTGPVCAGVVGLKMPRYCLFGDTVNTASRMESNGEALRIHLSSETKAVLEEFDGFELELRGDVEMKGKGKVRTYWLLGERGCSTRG
How it was run: (§1)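 HEK293 cells in DMEM/10% FBS were transfected with murine GC‐A or GC‐B plasmid (PolyFect, DMEM/0.5% FBS); empty‐plasmid cells served as controls. After 24 h, cells were exposed to 1 μM peptide or Tris vehicle for 5 min, washed in cold HBSS and lysed. cGMP was measured by ELISA (405 nm, 570 nm correction) in pmol/mL; n = 3 in triplicates.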

[2] = tested on: spontaneously hypertensive rats; assay type: in vivo, rat
[3] = molecular target: T2, murine GC‐B (Mus musculus, UniProt Q6VVW5); test: cGMP formation in GC‐B‐transfected HEK293 cells; assay type: cell-based; conditions: 1 μM peptide, 5 min; cGMP ELISA; n = 3 in triplicates
T2 sequence (Q6VVW5 17-1047): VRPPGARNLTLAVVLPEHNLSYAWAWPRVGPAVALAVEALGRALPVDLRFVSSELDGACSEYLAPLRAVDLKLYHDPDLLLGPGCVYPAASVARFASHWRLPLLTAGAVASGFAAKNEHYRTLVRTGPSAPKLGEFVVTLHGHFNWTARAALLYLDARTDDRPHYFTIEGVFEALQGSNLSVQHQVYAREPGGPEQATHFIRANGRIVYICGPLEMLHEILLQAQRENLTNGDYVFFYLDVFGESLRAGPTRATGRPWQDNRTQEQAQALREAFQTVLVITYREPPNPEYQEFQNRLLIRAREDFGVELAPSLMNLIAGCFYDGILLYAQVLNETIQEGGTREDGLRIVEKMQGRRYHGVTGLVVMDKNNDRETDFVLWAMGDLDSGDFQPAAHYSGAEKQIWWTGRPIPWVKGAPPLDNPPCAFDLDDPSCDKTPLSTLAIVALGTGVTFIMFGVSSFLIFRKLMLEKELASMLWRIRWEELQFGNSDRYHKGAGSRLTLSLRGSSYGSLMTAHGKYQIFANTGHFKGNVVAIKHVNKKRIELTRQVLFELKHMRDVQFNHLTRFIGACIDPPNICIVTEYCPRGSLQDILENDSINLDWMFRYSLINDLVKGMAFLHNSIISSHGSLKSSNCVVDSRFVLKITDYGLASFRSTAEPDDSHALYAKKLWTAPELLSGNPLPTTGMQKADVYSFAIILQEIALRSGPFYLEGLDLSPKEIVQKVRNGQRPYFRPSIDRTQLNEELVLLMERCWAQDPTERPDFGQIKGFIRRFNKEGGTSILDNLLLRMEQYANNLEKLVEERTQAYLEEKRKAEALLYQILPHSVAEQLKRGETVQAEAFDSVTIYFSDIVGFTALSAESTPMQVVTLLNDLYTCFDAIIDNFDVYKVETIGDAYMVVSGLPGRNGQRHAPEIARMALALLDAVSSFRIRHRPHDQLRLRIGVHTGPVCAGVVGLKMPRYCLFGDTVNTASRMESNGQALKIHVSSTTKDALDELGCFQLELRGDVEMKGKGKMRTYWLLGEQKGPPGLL
How it was run: as §1

[4] = tested on: C57B/L6J mice; test: Plasma cGMP after bolus injection in normotensive mice; assay type: in vivo, mouse; conditions: plasma taken after 4 min haemodynamic measurement, cGMP ELISA
How it was run: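 Male 16‐week C57B/L6J mice (randomised, blinded) were anaesthetised with isoflurane, ventilated and kept at about 37°C, with a carotid pressure catheter and jugular cannula. After a 10‐min baseline, an i.v. bolus of 1.67 nmol peptide g‐1 or saline was given and haemodynamics followed for 4 min. EDTA blood was then taken by LV puncture. Plasma cGMP was ELISA‐measured after 95% ethanol extraction; n = 7 per peptide, 5 saline.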

[5] = tested on: GC‐A and GC‐B double‐transfected HEK cells; test: Dose–response of cGMP in GC‐A and GC‐B double‐transfected HEK cells; assay type: cell-based, mouse; conditions: compared to BNP1‐32
How it was run: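 HEK293 cells were transfected with both murine GC‐A and GC‐B plasmids and used 24 h later. Cells were stimulated for 5 min with peptide at graded concentrations in Tris vehicle, washed in cold HBSS and lysed. cGMP was quantified by ELISA (405/570 nm). EC50 came from a sigmoidal dose–response fit, and curves were compared by two‐way ANOVA.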

[6] = tested on: spontaneously hypertensive rats; test: Cardiac ANP and BNP mRNA by real time PCR in spontaneously hypertensive rats; assay type: in vivo, rat; conditions: SHR; 3 days administration; RT‐PCR, relative to saline treated rats; n = 6
How it was run: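 After 3 days of subcutaneous osmotic minipump infusion (300 ng kg‐1 min‐1; saline controls) in male 12‐week SHR, cardiac RNA was isolated. 1 μg RNA was reverse‐transcribed and SYBR Green qPCR run with rat ANP and BNP primers. Melting curves checked product purity. Values are relative to saline‐treated rats; n = 6 per group.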

[7] = Degradation of hBNP by human lung homogenate; assay type: in vitro ADME; conditions: 10 μM peptide; human lung homogenate 90 μg protein 150 μL buffer; Tris 50 mM pH 7.5 with 0.1% BSA; 37°C; 10 min; LCMS

cGMP formation in GC‐A‐transfected HEK293 cells [1]: stimulated their native receptor GC‐A
Compound: BNP1‐32: murine B‐type natriuretic peptide 1‐32, synthesised by Biosyntan (SQGSTLRVQQRPQNSKVTHISSCFGHKIDRIG; Brain natriuretic peptide 45; UniProt P40753 77-108, looked up, fragment)

Stimulation of GC‐B in transfected HEK293 cells [3]: much more pronounced effect
cGMP effect on GC‐B transfected cells in comparison to BNP1‐32 [3]: 3 fold
cGMP formation in GC‐A‐transfected HEK293 cells [1]: significantly higher
Compound: CC[C@H](C)[C@@H]1NC(=O)[C@H](CCCNC(=N)N)NC(=O)[C@H](CC(=O)O)NC(=O)[C@H]([C@@H](C)CC)NC(=O)[C@H](CCCCN)NC(=O)[C@H](Cc2c[nH]cn2)NC(=O)CNC(=O)[C@H](Cc2ccccc2)NC(=O)[C@@H](NC(=O)[C@H](CO)NC(=O)[C@H](CO)NC(=O)[C@@H](NC(=O)[C@H](Cc2c[nH]cn2)NC(=O)[C@@H](NC(=O)[C@@H](NC(=O)[C@H](CCCCN)NC(=O)[C@H](CO)NC(=O)[C@@H](N)CC(N)=O)C(C)C)[C@@H](C)O)[C@@H](C)CC)CSSC[C@@H](C(=O)N[C@@H](CC(N)=O)C(=O)N[C@@H](C)C(=O)N[C@@H](CC(C)C)C(=O)N[C@@H](CCCCN)C(=O)O)NC(=O)CNC(=O)[C@H](CC(C)C)NC(=O)[C@H](CCCNC(=N)N)NC(=O)[C@H](CO)NC(=O)[C@H](C(C)C)NC(=O)[C@H](CO)NC(=O)CNC1=O [BNP1‐30] (H-NSKVTHISSCFGHKIDRIGSVSRLGCNALK-OH; disulfide 10-26; N-terminus assumed)
Lowering of SBP ([2]; SHR, osmotic minipump 300 ng kg^‐1 min^‐1 for 3 days, versus saline group): 16%
Reduction of systolic BP (abstract) ([2]; model of severe hypertension, 3‐day infusion): 30 mmHg
Increase in plasma cGMP levels compared to BNP1‐32 treated animals [4]: more pronounced increase
Efficiency in dose‐response curves of double‐transfected HEK293 cells [5]: more efficient
Cardiac ANP mRNA [6]: more pronounced
Cardiac BNP mRNA levels [6]: significantly reduced

Compound: human BNP1‐32: mature human BNP1‐32
Degradation of hBNP1‐32 in human lung homogenate [7]: decreased peak area

Compound: murine ANP: murine atrial natriuretic peptide (SLRRSSCFGGRIDRIGAQSGLGCNSFRY; disulfide 7-23 (inferred); ends not checked; UniProt P05125 123-150, looked up)
cGMP formation in GC‐A‐transfected HEK293 cells [1]: stimulated their native receptor GC‐A
